{"data": "Results gathered from unrelated publications", "target": "Calcium/calmodulin-dependent protein kinase type II subunit delta (CAMK2D, Homo sapiens, UniProt Q13557)", "note": "Lines come from different studies, so protocols differ."}
{"Structure (SMILES)": "O=C(NS(=O)(=O)c1ccc(NCC2CCOCC2)c([N+](=O)[O-])c1)c1ccc(N2CCN(Cc3ccc(C(F)(F)F)cc3-c3ccc(Cl)cc3)CC2)cc1Oc1cnc2[nH]ccc2c1", "test": "cell-free assay, competition with immobilised ligand", "setting": "1 µM", "measurement": "remaining binding", "result": "100%"}
{"Structure (SMILES)": "c1ccc(CNc2nc(N3CCOc4ccccc43)nc3c2CCCC3)cc1", "test": "target engagement in cells, inhibitor, chemoproteomics", "setting": "20 mM", "measurement": "inhibition", "result": "-17.7%"}
{"Structure (SMILES)": "Cc1sc(C(=O)NC2COC2)cc1-n1cc(NC(=O)Nc2c(F)cccc2Cl)cn1", "test": "enzyme activity, inhibitor", "setting": "10 µM", "measurement": "remaining activity", "result": "91.3%"}
{"Structure (SMILES)": "CN1CC(Oc2cnc(C#N)cc2-c2ccn3nc(NC(=O)C4CC4)cc3c2)C1", "test": "enzyme activity, inhibitor", "setting": "1 µM", "measurement": "inhibition", "result": "-3%"}
{"Structure (SMILES)": "CNC(=O)c1cc(Oc2ccc(NC(=O)Nc3ccc(Cl)c(C(F)(F)F)c3)cc2)ccn1", "test": "enzyme activity, inhibitor", "setting": "0.3 µM", "measurement": "inhibition", "result": "56%"}
{"Structure (SMILES)": "C[C@@H]1CCN(C(=O)CC#N)C[C@@H]1N(C)c1ncnc2[nH]ccc12", "test": "cell-free assay", "setting": "0.5 µM", "measurement": "remaining signal", "result": "98.2%"}
{"Structure (SMILES)": "COc1cccc(CNC(=O)c2nc3scc(COCc4ccc(C(=O)O)cc4)c3c(=O)[nH]2)c1", "test": "cell-free assay, competition with immobilised ligand", "setting": "1 µM", "measurement": "remaining binding", "result": "100%"}
{"Structure (SMILES)": "O=C1NC(=O)c2cc(Nc3ccc(F)cc3)c(Nc3ccc(F)cc3)cc21", "test": "cell-free assay", "setting": "0.5 µM", "measurement": "remaining signal", "result": "97.9%"}
{"Structure (SMILES)": "COc1cccc2c(NCc3ccccc3)nc(-n3c(N)nc4ccccc43)nc12", "test": "target engagement in cells, inhibitor, chemoproteomics", "setting": "20 mM", "measurement": "inhibition", "result": "-14.3%"}
{"Structure (SMILES)": "CSc1cccnc1N1CCN(Cc2nc3ccccc3[nH]2)CC1", "test": "cell-free assay, competition with immobilised ligand", "setting": "1 µM", "measurement": "remaining binding", "result": "100%"}
{"Structure (SMILES)": "COc1cc(Cl)c(C(=O)N[C@@H](CN[C@H]2CC[C@@H](N)CC2)Cc2ccc(C#N)cc2)cc1-c1ccc(CN[C@H](C)c2ccc(C)cc2)o1", "test": "enzyme activity, inhibitor", "setting": "1 µM", "measurement": "remaining activity", "result": "100%"}
{"Structure (SMILES)": "Cc1cc(NC(=O)c2cccc3cc(-c4cccc5[nH]nc(N)c45)ccc23)ccc1F", "test": "enzyme activity, inhibitor", "setting": "0.1 µM", "measurement": "activity vs control", "result": "102%"}
{"Structure (SMILES)": "Cc1ccc(C(=O)NCc2ccsc2)cc1C#Cc1cn(C(C)C)c2ncnc(N)c12", "test": "enzyme activity, inhibitor", "setting": "1 µM", "measurement": "activity vs control", "result": "102%"}
{"Structure (SMILES)": "CC(=O)N1CCC(c2ccc(C(=O)NC(=N)N)cc2C(F)(F)F)CC1", "test": "cell-free assay, competition with immobilised ligand", "setting": "1 µM", "measurement": "remaining binding", "result": "100%"}
{"Structure (SMILES)": "COc1cc2ncnc(Nc3ccc(Oc4ccccc4)c(C)c3C)c2cc1OC", "test": "enzyme activity, inhibitor", "setting": "1 µM", "measurement": "inhibition", "result": "2%"}
{"Structure (SMILES)": "CC(C)(C)c1nc2c(s1)c1nc(N)ncc1c1ccc(NS(=O)(=O)c3c(F)cccc3F)c(F)c12", "test": "enzyme activity, inhibitor, radiometric", "setting": "1 µM", "measurement": "remaining activity", "result": "96%"}
{"Structure (SMILES)": "Cc1ccc(Nc2nccc(N(C)c3ccc4c(C)n(C)nc4c3)n2)cc1S(N)(=O)=O", "test": "enzyme activity, inhibitor", "setting": "0.3 µM", "measurement": "inhibition", "result": "63%"}
{"Structure (SMILES)": "C[S+]([O-])c1ccc(-c2nc(-c3ccncc3)c(-c3ccc(F)cc3)[nH]2)cc1 (stereo not shown)", "test": "cell-free assay", "setting": "0.5 µM", "measurement": "remaining signal", "result": "103%"}
{"Structure (SMILES)": "O=C1NC(c2ccccn2)Sc2ccccc21 (stereo not shown)", "test": "cell-free assay, competition with immobilised ligand", "setting": "1 µM", "measurement": "remaining binding", "result": "75%"}
{"Structure (SMILES)": "CCN(CC)CCNC(=O)c1c(C)[nH]c(/C=C2\\C(=O)Nc3ccc(F)cc32)c1C", "test": "enzyme activity, inhibitor", "setting": "0.3 µM", "measurement": "inhibition", "result": "92%"}
{"Structure (SMILES)": "CC(C)c1ccc(NC(=O)c2cccs2)c(-c2nc3ccccc3[nH]c2=O)c1", "test": "enzyme activity, inhibitor", "setting": "1 µM", "measurement": "activity vs control", "result": "102%"}
{"Structure (SMILES)": "N#CCCc1ccc2c(c1)-c1[nH]c3ccc([N+](=O)[O-])cc3c1CC(=O)N2", "test": "cell-free assay", "setting": "0.5 µM", "measurement": "remaining signal", "result": "57.8%"}
{"Structure (SMILES)": "Nc1c(C(=O)NCc2ccc(C(=O)NCCCC3CCCCC3)cc2)cnn1-c1ccccc1", "test": "cell-free assay, competition with immobilised ligand", "setting": "0.1 µM", "measurement": "remaining binding", "result": "100%"}
{"Structure (SMILES)": "Cc1cnc(NC2CCOCC2)nc1-n1cnc(C(=O)NC(CN)c2cc(F)cc(Cl)c2)c1 (stereo not shown)", "test": "enzyme activity, inhibitor, radiometric", "setting": "1 µM", "measurement": "remaining activity", "result": "91%"}
{"Structure (SMILES)": "NS(=O)(=O)c1cc(NC(=O)Cc2ccccc2)ccc1Oc1cccc(Cl)c1", "test": "cell-free assay, competition with immobilised ligand", "setting": "1 µM", "measurement": "remaining binding", "result": "97%"}
{"Structure (SMILES)": "CCN(CC)c1ccc(C2=NNC(=O)CC2C)cc1[N+](=O)[O-] (stereo not shown)", "test": "enzyme activity, inhibitor", "setting": "10 µM", "measurement": "remaining activity", "result": "104%"}
{"Structure (SMILES)": "O=C(NCc1ncc(C(F)(F)F)cc1Cl)c1ccc2c(c1)C1(CCS(=O)(=O)CC1)[C@H](C1CC1)N2S(=O)(=O)c1ccc(F)cc1", "test": "cell-free assay, competition with immobilised ligand", "setting": "1 µM", "measurement": "remaining binding", "result": "100%"}
{"Structure (SMILES)": "Cc1ccc(NC(=O)c2ccc(C)c(C(F)(F)F)c2)cc1C#Cc1nn(C2CCC(O)CC2)c2ncnc(N)c12 (stereo not shown)", "test": "cell-free assay", "setting": "10 µM", "measurement": "remaining signal", "result": "89%"}
